Article PMC2902143 (Journal of RNAi and Gene Silencing : An International …, 2010)

What was measured:
HIV-1 LTR [1] = assay: HIV-1 LTR-CAT assay in HCT116 WT cells; assay type: cell-based; details: Flavopiridol, CR8#13, F07#13 100nM, 9AA 1000nM, 48hrs
Outline: (§1)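 HIV-1 LTR-CAT plasmid was transfected into HCT116 cells with or without pc-Tat. Six hours later, cells were treated with DMSO or test compound and incubated 48hrs at 37°C in complete DMEM. Dicer-/- extract was used at one tenth the amount of WT extract.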

[2] = system: infected ACH2, J1.1, OM10.1, U1 and uninfected CEM, Jurkat T-cells, and U937 cells; assay: MTT assay on infected and uninfected cells; assay type: cell-based; details: 50nM and 10μM
Outline: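 Cell viability was measured by MTT assay at 50nM and at a high drug level. Uninfected CEM, Jurkat and U937 cells were grown in RPMI 1640 with FBS, L-glutamine and penicillin/streptomycin at 37°C, 5% CO2.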

[3] = cited from earlier work
HIV-1 in T-cells = details: ref Agbottah et al, 2005; cited from earlier work
HIV-1 in monocytes = details: ref Agbottah et al, 2005; cited from earlier work
HIV-1 LTR [4] = assay: HIV-1 LTR-CAT assay in HCT116 Dicer-/- cells; assay type: cell-based; details: HCT116 Dicer-/- compared with HCT116 WT; 100nM; 48hrs
Outline: as §1

HIV-1 (pNL4.3) = assay: Reverse transcriptase assay, pNL4.3 electroporated U937 cells; assay type: cell-based; details: Flavopiridol 200nM, 48 hours post drug treatment
HIV-1 LTR [5] = assay: ChIP assay on the HIV-1 LTR in TZM-bl cells; assay type: cell-based; details: TSA for 7 days
Outline: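 TZM-bl cells carry an integrated HIV-1 LTR and were grown in DMEM with 10% FBS, 2mM L-glutamine and antibiotics. Cells were treated 7 days with sub-lethal TSA, then switched to complete medium and transfected with TAR-WT or control TAR-D RNA. ChIP was done on day 8 with HDAC-1 and Ago2 antibodies. Precipitated DNA was amplified with 0.1uM HIV-1 LTR primers.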

HIV-1 LTR [6] = assay: Luciferase assay in TSA treated TZM-bl cells; assay type: cell-based; details: TSA treatment
Outline: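 TZM-bl cells, which carry a stably integrated HIV-1 LTR-luciferase reporter, were treated with TSA for 7 days and then with test compound. Firefly luciferase activity was measured with the BrightGlo Luciferase Assay.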

**Q.** For `Nc1c2ccccc2nc2ccccc12` [9AA, 9-Aminoacridine], which “Inhibition of Tat-mediated HIV-1 LTR transcription (CAT assay)” value (from here on “Inhibition … (CAT assay)”) (HIV-1 LTR [1]) is on record?
**A.** moderate effects

**Q.** With `CC[C@H](CO)Nc1nc(NCc2ccc(-c3ccccn3)cc2)c2ncn(C(C)C)c2n1` [CR8] as the compound, how does the “Cell killing of uninfected cells (MTT assay)” value [2] read?
**A.** some cell killing of uninfected cells

**Q.** And the “Potency relative to Cyc202” value [3]?
**A.** roughly 25 times

**Q.** For `CC[C@H](CO)Nc1nc(NCc2ccccc2)c2ncn(C(C)C)c2n1` [Cyc202, R-roscovitine], which “Inhibition of HIV-1 in T-cells” value (HIV-1 in T-cells) is on record?
**A.** effective inhibitor

**Q.** And the “Inhibition of HIV-1 in monocytes” value (HIV-1 in monocytes)?
**A.** not in monocytes

**Q.** Which “Inhibition … (CAT assay)” value (HIV-1 LTR [1]) does the source give for `CN1CC[C@H](c2c(O)cc(O)c3c(=O)cc(-c4ccccc4Cl)oc23)[C@H](O)C1` [Flavopiridol] here?
**A.** inhibited viral transcription significantly better in cells that contained Dicer

**Q.** What about the “Inhibition … (CAT assay)” value (HIV-1 LTR [4]) of the same compound?
**A.** less potent

**Q.** What about the “RT levels in supernatant” value (HIV-1 (pNL4.3)) of the same compound?
**A.** able to decrease RT levels in both cell lines

**Q.** For `CC(/C=C/C(=O)NO)=C\[C@@H](C)C(=O)c1ccc(N(C)C)cc1` [TSA, Trichostatin-A], which “Association of HDAC-1 and Ago2 with the HIV-1 LTR (ChIP)” value (HIV-1 LTR [5]) is on record?
**A.** association was lost

**Q.** And the “Luciferase activity of integrated HIV-1-Luc” value (HIV-1 LTR [6])?
**A.** increased Luciferase activity
